Laboratory results published in ChEMBL document CHEMBL1150614, “Novel cytotoxic oxygenated C29 sterols from the Colombian marine sponge Polymastia tenax” (J Nat Prod, 2002).
Converted amounts (≈) assume the structure as drawn.

Key:
Details in all cases: read-out: LC50 (the source's name)
PC-3 = experiment: Cytotoxicity against human PC3 cells; format: functional
Method in brief: (§1)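 In vitro cytotoxicity assay against the cell line named; values reported as IC50 in µg/mL.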

A549 = experiment: Cytotoxicity against human A549 cells; format: functional; method in brief: as §1
[1] = Cytotoxicity against mouse MS1 cells; format: cell-based; method in brief: as §1
[2] = Cytotoxicity against human H116 cells; format: functional; method in brief: as §1
HT-29 = experiment: Cytotoxicity against human HT-29 cells; format: functional; method in brief: as §1

Compound `CC[C@H](CC[C@@H](C)[C@H]1CCC2=C3[C@H](O)[C@@H]4O[C@@]45C[C@@H](O)CC[C@]5(C)[C@H]3CC[C@@]21C)C(C)C` has a CC50 (PC-3) of 1 µg/mL (≈ 2.25 µM), a CC50 (A549) of 5 µg/mL (≈ 11.2 µM) and a CC50 [1] of 0.5 µg/mL (≈ 1.12 µM). It also gave a CC50 [2] of 1 µg/mL (≈ 2.25 µM) and a CC50 (HT-29) of 1 µg/mL (≈ 2.25 µM).

For `CC[C@H](CC[C@@H](C)[C@H]1CC[C@H]2C3=C(CC[C@]12C)[C@@]1(C)CC[C@H](O)C[C@@]12O[C@H]2[C@H]3O)C(C)C` (relative stereo), the CC50 (PC-3) was 1 µg/mL (≈ 2.25 µM), the CC50 (A549) was 1 µg/mL (≈ 2.25 µM) and the CC50 [1] was 0.5 µg/mL (≈ 1.12 µM). For the same compound, the CC50 [2] was 1 µg/mL (≈ 2.25 µM) and the CC50 (HT-29) was 1 µg/mL (≈ 2.25 µM).
